In brackets after ≈: the same amount, converted by molar mass.

The experiment concerns Mythimna separata. The experiment in a line: Larvicidal activity against Oriental armyworm. In kind it is functional. An outline of the steps:
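Oriental armyworm (Mythimna separata) larvae dosed by foliar application. Each treatment run in triplicate. LC50 derived by Probit analysis. Reference insecticides were tested under the same conditions.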
What is called LC50 is the concentration lethal to half of the exposed cells or organisms. High values mean a less lethal substance, low ones a more lethal substance. As for `CC(C)(C)N(NC(=O)c1ccc2c(c1Cl)CCCO2)C(=O)c1ccc(Cl)cc1`, the LC50 was found to be 4.06 µg/mL (≈ 9.64 µM).
The figure for `CC(C)(C)N(NC(=O)c1ccc2c(c1Cl)CCCO2)C(=O)c1ccc(Cl)cc1Cl` is 4.11 µg/mL (≈ 9.02 µM).
The compound `CC(C)(C)N(NC(=O)c1ccc2c(c1Cl)CCCO2)C(=O)c1cc(Cl)cc(Cl)c1` registered an LC50 of 4.11 µg/mL (≈ 9.02 µM).
In turn, `CC(C)(C)N(NC(=O)c1ccc2c(c1Cl)CCCO2)C(=O)c1c(Cl)cc(Cl)cc1Cl` returned a 50% lethal concentration (LC50) of over 500 µg/mL.
For the compound `CC(C)(C)N(NC(=O)c1ccc2c(c1Cl)CCCO2)C(=O)c1c(Cl)cc(C(F)(F)F)cc1Cl`, the LC50 is over 500 µg/mL.
Take `CC(C)(C)N(NC(=O)c1ccc2c(c1Cl)CCCO2)C(=O)c1ccccc1F`: the LC50 turned out to be 4.75 µg/mL (≈ 11.7 µM).
Turning to `CC(C)(C)N(NC(=O)c1ccc2c(c1Cl)CCCO2)C(=O)c1ccccc1[N+](=O)[O-]`, the LC50 was 6.54 µg/mL (≈ 15.1 µM).
As for `CC(C)(C)N(NC(=O)c1ccc2c(c1Cl)CCCO2)C(=O)c1ccc([N+](=O)[O-])cc1`, the LC50 stood at 29.7 µg/mL (≈ 68.8 µM). This LC50 lies about 4.5-fold higher than the previous one.
In turn, `CC(C)(C)N(NC(=O)c1ccc2c(c1Cl)CCCO2)C(=O)c1ccc(F)cc1F` showed an LC50 of 5.69 µg/mL (≈ 13.5 µM).
`CC(C)(C)N(NC(=O)c1ccc2c(c1Cl)CCCO2)C(=O)c1cccc(I)c1`: the LC50 stood at 30.2 µg/mL (≈ 58.9 µM).
Regarding `COc1ccc(C(=O)N(NC(=O)c2ccc3c(c2Cl)CCCO3)C(C)(C)C)cc1`, the LC50 turned out to be 25.1 µg/mL (≈ 60.1 µM).
With `COc1ccc(C(=O)N(NC(=O)c2ccc3c(c2Cl)CCCO3)C(C)(C)C)cc1OC`, the LC50 came out at 19.8 µg/mL (≈ 44.2 µM).
Compound `COc1cc(C(=O)N(NC(=O)c2ccc3c(c2Cl)CCCO3)C(C)(C)C)cc(OC)c1OC` returned an LC50 of 42.7 µg/mL (≈ 89.4 µM).
For `CCOc1ccc(C(=O)N(NC(=O)c2ccc3c(c2Cl)CCCO3)C(C)(C)C)cc1`, the LC50 was determined as 215 µg/mL (≈ 500 µM). This LC50 is about 5-fold higher than that of the compound before.
`CC(C)(C)N(NC(=O)c1ccc2c(c1Cl)CCCO2)C(=O)c1cccc(Cl)c1` returned an LC50 of 5.98 µg/mL (≈ 14.2 µM).
In the case of `Cc1cc(C)cc(C(=O)N(NC(=O)c2ccc3c(c2C)OCCO3)C(C)(C)C)c1` it was 1.4 µg/mL (≈ 3.53 µM); in that of `CC(C)(C)N(NC(=O)c1ccc2c(c1Cl)CCCO2)C(=O)c1ccccc1`, 5 µg/mL (≈ 12.9 µM).
`Cc1ccccc1C(=O)N(NC(=O)c1ccc2c(c1Cl)CCCO2)C(C)(C)C` returned an LC50 of 31.3 µg/mL (≈ 78.1 µM). Against the preceding compound, the LC50 is about 6.3-fold higher.
`Cc1cccc(C(=O)N(NC(=O)c2ccc3c(c2Cl)CCCO3)C(C)(C)C)c1` displayed an LC50 of 2.78 µg/mL (≈ 6.93 µM). This LC50 is about 11-fold lower than that of the compound before.
Compound `Cc1ccc(C(=O)N(NC(=O)c2ccc3c(c2Cl)CCCO3)C(C)(C)C)c(C)c1` showed an LC50 of 6.14 µg/mL (≈ 14.8 µM).
`COc1cccc(C(=O)N(NC(=O)c2ccc3c(c2Cl)CCCO3)C(C)(C)C)c1` displayed a 50% lethal concentration (LC50) of 11.4 µg/mL (≈ 27.3 µM).
Compound `CC(C)(C)N(NC(=O)c1ccc2c(c1Cl)CCCO2)C(=O)c1ccc([N+](=O)[O-])cc1Cl` came in with an LC50 of 8.47 µg/mL (≈ 18.2 µM).
In the case of `Cc1cc(C)c(C(=O)N(NC(=O)c2ccc3c(c2Cl)CCCO3)C(C)(C)C)c(C)c1` it was over 500 µg/mL.
The figure for `COc1ccccc1C(=O)N(NC(=O)c1ccc2c(c1Cl)CCCO2)C(C)(C)C` is 10.1 µg/mL (≈ 24.2 µM); for `CC(C)(C)N(NC(=O)c1ccc2c(c1Cl)CCCO2)C(=O)c1cccc([N+](=O)[O-])c1` it is 399 µg/mL (≈ 924 µM).
In the case of `Cc1cc(C)cc(C(=O)N(NC(=O)c2ccc3c(c2Cl)OCCO3)C(C)(C)C)c1`, the LC50 stood at 1.4 µg/mL (≈ 3.36 µM).
`Cc1ccc(C(=O)N(NC(=O)c2ccc3c(c2Cl)CCCO3)C(C)(C)C)cc1`: the median lethal concentration (LC50) is 5.57 µg/mL (≈ 13.9 µM).
`CC(C)(C)N(NC(=O)c1ccc2c(c1Cl)CCCO2)C(=O)c1ccc(I)cc1` registered an LC50 of 43.5 µg/mL (≈ 84.9 µM).
In the case of `CC(C)(C)N(NC(=O)c1ccc2c(c1Cl)CCCO2)C(=O)c1ccccc1Cl` it was 10.8 µg/mL (≈ 25.5 µM); in that of `CC(C)(C)N(NC(=O)c1ccc2c(c1Cl)CCCO2)C(=O)c1ccc(Cl)cc1[N+](=O)[O-]`, 2.73 µg/mL (≈ 5.85 µM); in that of `Cc1cc(C)cc(C(=O)N(NC(=O)c2ccc3c(c2Cl)CCCO3)C(C)(C)C)c1` [N'-TERT-BUTYL-N'-(3,5-DIMETHYLBENZOYL)-N-5-CHLORO-6-CHROMANECARBOHYDRAZIDE], 2.25 µg/mL (≈ 5.42 µM).
`CC(C)(C)N(NC(=O)c1ccccc1)C(=O)c1ccccc1` [RH-5849] had a 50% lethal concentration (LC50) of 24.4 µg/mL (≈ 82.3 µM).
In the case of `CCc1ccc(C(=O)NN(C(=O)c2cc(C)cc(C)c2)C(C)(C)C)cc1` [TEBUFENOZIDE] it was 1.59 µg/mL (≈ 4.51 µM).
